Bioassay records (PubChem)
Only some compounds are listed: those with a hit (about 2.4% of all), similar ones and a draw of the others.
MC4R barr agon: human MC4R agonism via beta-arrestin; U2OS MC4R beta-arrestin complementation, luminescence; percent of melanotan II response, DMSO zero; P32245; 0.98% of 360,000 active; activation, % at 8.9 µM;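 active means activation above a per-plate cutoff, the mean activation of sample wells on that plate plus 3 SD, cut at about 8% in these data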
HTR5A ag ctr: activates human HTR5A in OPRM1-OPRD1 agonist counter-screen; activation, % at 9.3 µM; 0.61% of 340,000 active; HTR5A agonist assay, luminescence, cell-based; in the data active means activation mostly above about 9.5%, no sharp cut-off; inactive means mostly below about 7.6%;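 further: 0% = cells with vehicle only and 100% = reference agonist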
OPRM1-OPRD1 inv: inverse agonist of human OPRM1-OPRD1 heterodimerization; inhibition, % at 9.3 µM; P35372+P41143; 0.21% of 340,000 active; AID 504357; cell-based MOR-DOR heterodimer luminescence, inverse agonism; in the data active means inhibition above about 22%, passing the limit was not always enough;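 further: 0% = cells with DMSO and 100% = wells without cells with DMSO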
Target sequence (P35372 whole entry, looked up): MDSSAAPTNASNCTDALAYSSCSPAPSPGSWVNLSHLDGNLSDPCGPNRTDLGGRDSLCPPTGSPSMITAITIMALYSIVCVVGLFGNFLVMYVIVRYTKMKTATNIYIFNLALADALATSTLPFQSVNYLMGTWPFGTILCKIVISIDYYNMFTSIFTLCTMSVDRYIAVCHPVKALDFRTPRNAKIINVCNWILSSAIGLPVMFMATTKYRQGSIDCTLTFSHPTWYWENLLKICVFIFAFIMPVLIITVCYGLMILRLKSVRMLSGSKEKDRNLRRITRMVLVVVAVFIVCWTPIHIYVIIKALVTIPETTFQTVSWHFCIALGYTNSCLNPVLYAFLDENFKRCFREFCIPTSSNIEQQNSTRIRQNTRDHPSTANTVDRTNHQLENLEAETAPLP
Target sequence (P41143 whole entry, looked up): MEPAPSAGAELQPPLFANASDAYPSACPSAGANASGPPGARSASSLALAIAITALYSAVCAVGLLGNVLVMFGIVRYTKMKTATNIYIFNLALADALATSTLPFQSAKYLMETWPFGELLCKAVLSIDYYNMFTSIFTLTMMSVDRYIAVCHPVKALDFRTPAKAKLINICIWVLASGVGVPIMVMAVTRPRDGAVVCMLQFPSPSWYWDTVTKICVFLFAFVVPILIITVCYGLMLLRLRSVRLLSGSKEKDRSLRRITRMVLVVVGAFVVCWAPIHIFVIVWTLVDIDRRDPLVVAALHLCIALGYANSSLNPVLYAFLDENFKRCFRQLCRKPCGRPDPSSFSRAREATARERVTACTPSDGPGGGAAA
HTR5A inv ag: inverse agonist of human HTR5A in OPRM1-OPRD1 counter-screen. HTR5A cell line, luminescence, inverse agonism. inhibition, % at 9.3 µM. 0.083% of 340,000 active; in the data active means inhibition mostly above about 23%, no sharp cut-off; inactive means mostly below about 18%;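 further: 0% = cells with DMSO and 100% = no-cell wells with DMSO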
MOR-DOR ag: agonists of human mu-delta opioid receptor heterodimerization; cells, OPRM1-OPRD1 heterodimerization, luminescence; activation, % at 9.3 µM; 0.3% of 340,000 active; AID 504326; in the data active means activation above about 18%;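 further: 0% = vehicle-treated cells and 100% = reference agonist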
MC4R antagonist: antagonists of human melanocortin 4 receptor (MC4R); inhibition, % at 6.5 µM; 0.48% of 360,000 active; P32245; AID 540295; MC4R-expressing cells, MTII-stimulated cAMP, LANCE TR-FRET;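 active means inhibition above its plate's cutoff, the mean of tested wells on that plate plus 3 SD, cut at about 29% in these data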;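 further: 0% = Melanotan II alone and 100% = Melanotan II plus saturating MCL0020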
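Assay system: U2OS-MC4R stable cell line; Also added: Melanotan II; Technique: Eu-cAMP/anti-cAMP TR-FRET, emission 671 nm; Times: 30-min compound, 1-h challenge, 1-h detection, room temperature.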
OPRM1-D1 inv cf: confirmation of human OPRM1-OPRD1 heterodimerization inverse agonists; 20% of 580 active; AID 504900; inhibition, % at 9.3 µM; cells expressing OPRM1/OPRD1 heterodimer, luminescence; shares compounds with OPRM1-OPRD1 inv; in the data active means inhibition above about 32%;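 further: 0% = cells with DMSO and 100% = wells lacking cells with DMSO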
HTR5A inv count: HTR5A inverse agonism, opioid heterodimer counter-screen | 580 tested, under 10 active | AID 504914 | inhibition, % at 9.3 µM | shares compounds with OPRM1-OPRD1 inv | HTR5A-expressing cells, luminescence; call rule not given here;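 further: 0% = cells with DMSO and 100% = no-cell wells with DMSO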
* = called active by the depositor; i = inactive; . = no result given.

SMILES | MC4R barr agon | HTR5A ag ctr | OPRM1-OPRD1 inv | HTR5A inv ag | MOR-DOR ag | MC4R antagonist | OPRM1-D1 inv cf | HTR5A inv count
O=C(CN1C(=O)C(=O)c2ccccc21)NC1CCCCC1 | 2.3 | -4.7 | 47.5* | 12.4 | -9.6 | -4.2 | 47.5* | 18.8
COc1cccc(C(=O)OCC(=O)c2ccc(S(=O)(=O)N3CCCCC3)cc2)c1OC | -2.4 | -2.8 | 30.1* | 8.4 | -4.7 | 8.3 | -30.6 | 6.9
N#C/C(=C1/C(=O)Nc2ccc(Br)cc21)c1ccccn1 | -1.9 | -4.2 | 49.1* | 11.5 | -10.5 | -22.4 | i | 3.9
CC(=O)C(Sc1nc(N(C)C)nc(N(C)C)n1)C(=O)Nc1ccccc1 (stereo not drawn) | 0.9 | -2.5 | -4.5 | -3.7 | 0.9 | 20.3 | . | .
COc1ccc(NC(=O)Nc2ccc3c(c2)OCO3)c(C)c1 | 0.6 | -1.4 | 9.9 | 6.9 | -1.8 | -1.4 | . | .
O=c1c2c3c(sc2n2cnnc2n1Cc1ccccc1)CN(Cc1ccccc1)CC3 | -1.4 | -7.5 | 33.7* | 22.0 | -6.2 | 12.1 | -37.2 | -27.0
COc1c(C(=O)NC(=S)Nc2nnn(C)n2)cc2ccccc2c1Br | 0.4 | -0.8 | 3.1 | 2.0 | -0.6 | -3.6 | . | .
Cc1cc(NC(=O)CSc2nc3c([nH]c4ccccc43)c(=O)n2-c2ccccc2F)no1 | -6.5 | -3.1 | 34.2* | 15.2 | -6.4 | 4.1 | 12.5 | 14.8
COCCN(C(=O)CSc1nnc(-c2ccccc2F)n1N)c1c(N)n(Cc2ccccc2)c(=O)[nH]c1=O | 1.1 | 8.3 | 28.8* | -21.2 | -7.1 | -4.2 | -28.1 | 4.8
CC(C(=O)NCc1ccccc1)N1CCN(c2ccc(F)cc2)CC1 (stereo not drawn) | -2.8 | -2.6 | 10.5 | 10.3 | -1.8 | -3.0 | . | .
CCN1C(=O)C(O)(C2COC(C)(C)CC2=O)c2cc(Br)ccc21 (stereo not drawn) | -1.9 | 0.8 | 56.3* | -1.8 | -9.4 | -0.1 | -16.2 | 2.9
O=C(Cc1n[nH]c(=O)c2ccccc12)Nc1cc(Cl)ccc1-n1cncn1 | -1.5 | 3.5 | 21.1 | -4.1 | -4.3 | 2.0 | . | .
O=C1CSC(=S)N1Cc1cccs1 | -0.2 | 0.7 | -7.2 | -2.9 | 1.4 | 11.8 | . | .
O=C(CCC(=O)OCC(=O)c1ccc(Cl)cc1Cl)Nc1cccc2cccnc12 | -0.4 | -6.6 | 54.8* | 13.4 | -9.7 | 0.8 | -4.0 | -13.6
Cn1cnc([N+](=O)[O-])c1S(=O)(=O)c1cccc(Cl)c1 | -2.4 | -2.6 | 28.8* | 16.4 | -4.0 | 15.2 | -19.6 | -90.4
O=C(CCC(=O)OCc1cccc([N+](=O)[O-])c1)Nc1ccccc1Cl | -1.8 | -4.7 | 17.9 | 11.1 | -3.6 | 8.3 | . | .
COc1ccc(C(=O)OCC(=O)c2ccc(S(=O)(=O)N3CCCCC3)cc2)c(OC)c1 | -1.2 | 0.6 | 8.9 | 4.4 | -1.4 | 2.6 | . | .
O=c1[nH]nc(-c2n[nH]c(=O)o2)o1 | -1.7 | -1.4 | 9.2 | 5.4 | -1.8 | 8.2 | . | .
CSc1ccc(CN2CCC(Oc3ccc(C(=O)N4CCCC4)cc3)CC2)cc1 | -2.6 | -1.7 | 17.0 | -34.9 | -3.3 | 4.2 | . | .
Cc1ccc2c(c1Br)/C(=N/N1C(=O)c3ccccc3C1=O)C(=O)N2 | -1.1 | -2.9 | 65.3* | -1.5 | -11.0 | 4.4 | -33.8 | -21.2
CC(=O)C(Sc1nn(C)c(=S)s1)C(=O)Nc1ccccc1 (stereo not drawn) | -0.8 | -10.9 | 72.1* | 16.1 | -15.8 | -7.6 | -265.9 | -38.3
COc1ccc(C(C#N)=C2C=CC(=NO)C=C2)cc1 | -1.8 | 0.8 | 47.6* | -2.0 | -9.6 | -6.6 | -46.7 | -34.9
CC#CC[N+](C)(C)CCCCCCCC | -0.3 | -4.8 | 18.9 | 1.0 | -3.7 | 20.7 | . | .
O=C(CSc1nnc(-c2ccc(O)cc2)o1)NNC(=O)c1ccncc1 | 0.3 | -2.5 | -1.7 | 12.1 | 0.3 | 3.9 | . | .
Cc1ccc(C(=O)OCC(=O)c2ccc(S(=O)(=O)N3CCCCC3)cc2)o1 | -4.2 | -6.7 | 52.5* | 20.1 | -8.1 | 0.8 | i | -10.7
SMILES | MC4R barr agon | HTR5A ag ctr | OPRM1-OPRD1 inv | HTR5A inv ag | MOR-DOR ag | MC4R antagonist | OPRM1-D1 inv cf | HTR5A inv count
Nc1nc(-c2ccccn2)nc(N)c1Cc1ccc(Cl)cc1Cl | -1.4 | -2.3 | 36.4* | 6.0 | -7.2 | 2.1 | -12.0 | -20.7
O=C(/C=C/c1ccc2c(c1)OCCO2)N1CCN(c2ccc(F)cc2)CC1 | -0.6 | 1.1 | 2.7 | -4.0 | -0.6 | 2.0 | . | .
COc1ccc(C(=O)Cc2nnc(C)s2)c(OC)c1 | -0.2 | -6.0 | 77.6* | 18.7 | -12.5 | 13.4 | 37.0* | 8.8
CNC(=O)c1nnsc1S(=O)(=O)c1ccc(Cl)cc1 | -2.7 | -6.1 | 32.1* | 17.4 | -5.6 | 5.1 | -9.7 | -9.7
O=C(NC(=S)Nc1ccccc1O)c1cccnc1 | -1.3 | -2.6 | 34.8* | 9.9 | -6.9 | 9.1 | 22.5 | -9.0
CC1(C)CC(=O)C2=C(C1)Nc1ccccc1NC2c1cc(Cl)ccc1O (stereo not drawn) | -0.4 | 1.7 | 41.5* | -4.8 | -8.1 | 4.2 | -427.8 | -11.8
COc1ccc(/C=N/Nc2cc(N(C)C)nc(N(C)C)n2)cc1 | 1.0 | 3.7 | -5.5 | -7.0 | 1.0 | 4.4 | . | .
ON(CCc1ccncc1)Cc1ccccc1 | -1.1 | -1.1 | 44.0* | 3.9 | -8.3 | 0.2 | 4.4 | -22.0
CC(=O)N(/N=C1\Sc2ccccc2C1=O)c1cccc(C)c1 | -2.2 | -14.1 | 53.3* | 30.9 | -10.8 | -6.7 | 44.4* | -6.7
CCn1c(CCC(=O)O)nc2cc(S(=O)(=O)N3CCOCC3)ccc21 | -0.4 | -2.7 | 18.7 | 9.6 | -3.6 | -1.2 | . | .
Cc1ccc(NCN2C(=O)C(=O)c3ccccc32)nc1 | -2.4 | -5.1 | 70.0* | -13.4 | -13.8 | -21.0 | 59.0* | 16.9
CC(=O)N(C)c1ccc(N=C2C(=O)Nc3ccccc32)cc1 | -0.2 | -3.3 | 56.7* | 12.3 | -12.7 | -2.1 | i | -3.1
CC(=O)Nc1ccccc1C(=O)C(=O)O | 0.9 | -2.9 | 36.6* | 7.4 | -6.5 | 9.7 | -5.7 | -3.6
COc1ccc(N=C2c3ccccc3-c3ccc([N+](=O)[O-])cc32)cc1 | 0.0 | -3.4 | -19.9 | 13.3 | 3.9 | -4.4 | . | .
Cc1cc(C)nc(NNS(=O)(=O)c2ccc(Cl)cc2)n1 | -1.4 | -3.5 | 44.8* | 13.3 | -10.2 | 7.0 | 18.9 | 6.9
COc1ccc(CCNC(=O)CSc2nc3sc(C(=O)O)c(C)c3c(=O)[nH]2)cc1OC | -3.6 | 1.1 | 12.8 | -15.7 | -2.4 | -0.6 | . | .
CCCCNC(=S)NNC(=O)c1cc(-c2ccncc2)nc2ccccc12 | -3.5 | -5.3 | 33.5* | 22.8 | -6.5 | 7.8 | -290.2 | -8.6
Cc1cccc(NC(=O)Nc2ccc(C#N)cc2)n1 | 2.2 | 6.5 | -6.7 | -17.9 | 1.2 | 10.2 | . | .
